Assay results as given in ChEMBL document CHEMBL1268930, “Design, synthesis, and biological evaluation of dibromotyrosine analogues inspired by marine natural products as inhibitors of human prostate cancer proliferation, invasion, and migration” (Bioorg Med Chem, 2010).
Calls of active or inactive are those of the source. The calls are words filed in the database; no cut-off is given here.

How the values were obtained:
PC-3 [1] = assay: Antimigratory activity against human PC3 cells after 24 hrs under serum-free condition by wound-healing assay; type: functional, cell-based; settings: PC-3, 24 h
Summary of the method: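 Confluent PC-3 monolayers (>95%) were scratched with a pipette tip and washed with PBS and serum-free medium. Compounds were added at 20, 50 and 100 µM in serum-free medium, with 0.2% DMSO vehicle, for 24 h. Cells were fixed and Diff-Quick stained. Cells migrating into the wound were counted in ≥3 random fields at 400×. IC50 for 50% inhibition of migration; n = 3/dose.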

PC-3 [2] = assay: Antiinvasive activity against human PC3 cells at 50 uM after 24 hrs by cultrex BME assay; type: functional, cell-based
Summary of the method: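 PC-3 cells in RPMI with 10% FBS at 37 °C, 5% CO2. The top chamber was coated with BME overnight, then seeded with 50,000 cells in serum-free RPMI. Compounds were added to the top chamber from a 6× (300 µM) solution. The lower chamber held medium with 10% FBS, fibronectin (1 µL/mL) and fMLP (10 nM). After 24 h the invaded cells were labelled with calcein-AM for 1 h, read at ex 485/em 520 nm and counted from a standard curve. n = 3.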

PC-3 [3] = assay: Antiproliferative activity against human PC3 cells after 72 hrs by MTT assay; type: functional, cell-based; settings: PC-3, 72 h
Summary of the method: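 PC-3 cells seeded at 8×10^3/well and attached 24 h. Medium replaced with serum-free RPMI containing compound (10, 50, 100 µM; DMSO stock, 0.2% DMSO at 100 µM) for 72 h at 37 °C, 5% CO2. MTT added for 4 h, solubilized, absorbance at 570 nm. % survival relative to DMSO; IC50 by nonlinear regression of log concentration vs % survival; n = 3/dose.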

[4] = Cytotoxicity against rat bone marrow cells assessed as inhibition of colony formation at 100 uM by clonogenic assay; type: cell-based; settings: bone marrow cell
Summary of the method: (§1)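 Rat femur bone marrow mononuclear cells isolated on a Histopaque-1077 gradient. 20,000 cells were plated in methylcellulose with FCS and rat recombinant GM-CSF, IL-3 and SCF (HALO kit), with compounds or vehicle. After 5 days GM-CFC colonies were measured as ATP luminescence (luciferase/luciferin) against a same-day standard curve. Results were normalized to vehicle means; n = 4; two-way ANOVA with Bonferroni tests.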

Gallus gallus [5] = species on record: Gallus gallus; assay: Antiangiogenic activity in chicken embryo chorioallantoic membrane model at 1 to 50 ug/disc after 48 hrs; type: functional, tissue-based
Summary of the method: (§2)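 Fertilized hen eggs incubated at 37 °C, constant humidity; shell windowed and taped, eggs kept upright. Compounds in CH2Cl2 or MeOH loaded on 2-mm cellulose nitrate discs (1, 10, 50 µg/disc), placed on CAM on day five between large vessels. Imaged at 0 h and every 6 h to 48 h. Blood vessels counted per 8.0 × 6.0 mm area around the disc, plus vessel length change. Graded on a 0–3 scale.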

Gallus gallus [6] = species on record: Gallus gallus; assay: Antiangiogenic activity in chicken embryo chorioallantoic membrane model assessed as number of blood vessels per 48 mm2 area around the treatment disc <12 at 1 to 50 ug/disc after 48 hrs
[7] = Cytotoxicity against rat bone marrow cells assessed as inhibition of colony formation at 10 uM by clonogenic assay; type: cell-based; settings: bone marrow cell; summary of the method: as §1
Gallus gallus [8] = species on record: Gallus gallus; assay: Antiangiogenic activity in chicken embryo chorioallantoic membrane model assessed as number of blood vessels per 48 mm2 area around the treatment disc >16. 3 at 1 to 50 ug/disc after 48 hrs; type: functional, tissue-based; summary of the method: as §2

| IC50 (PC-3 [1]) [µM] | IC50 (PC-3 [3]) [µM] | SMILES | Activity (PC-3 [2]) | Activity [4] | Activity (Gallus gallus [5]) | Activity (Gallus gallus [6]) | Activity [7] | Activity (Gallus gallus [8]) |
| --- | --- | --- | --- | --- | --- | --- | --- | --- |
| 57.9 | 40 | CCOC(=O)Cc1cc(Br)c(OCCCc2ccc(OC)cc2)c(Br)c1 | Active | Non-toxic | Active | – | – | – |
| 44.6 | > 100 | CCOC(=O)Cc1cc(Br)c(OC(=O)c2ccncc2)c(Br)c1 | – | – | – | Active | – | – |
| < 10 | > 100 | CCOC(=O)Cc1cc(Br)c(OC(=O)Cc2ccc(OC)cc2)c(Br)c1 | – | – | Active | – | – | – |
| – | – | NC(=O)CC1(O)C=C(Br)C(=O)C(Br)=C1 [VERONGIAQUINOL] | – | – | – | – | Toxic | – |
| 12.2 | > 100 | NC(=O)Cc1cc(Br)c(OC(=O)c2ccccc2)c(Br)c1 | – | – | – | Active | – | – |
| > 100 | > 100 | NC(=O)Cc1cc(Br)c(O)c(Br)c1 | – | Non-toxic | – | – | – | inactive |
| > 100 | > 100 | CCOC(=O)Cc1cc(Br)c(O)c(Br)c1 | – | Non-toxic | – | – | – | inactive |
| 75.5 | 29.7 | CCOC(=O)Cc1cc(Br)c(OCc2ccccc2)c(Br)c1 | – | – | – | Active | – | – |
| 44.6 | > 100 | CCOC(=O)Cc1cc(Br)c(OC(=O)c2ccccc2)c(Br)c1 | – | – | Active | – | – | – |
| 18.9 | > 100 | COc1ccc(CC(=O)Oc2c(Br)cc(CC(N)=O)cc2Br)cc1 | – | – | – | Active | – | – |
| > 100 | > 100 | CCOC(=O)Cc1cc(Br)c(OC(C)=O)c(Br)c1 | – | – | – | – | – | – |
| 91.3 | 49.2 | CCOC(=O)Cc1cc(Br)c(OCCC(C)C)c(Br)c1 | – | Non-toxic | – | – | – | inactive |
| 19.9 | 16.5 | CCOC(=O)Cc1cc(Br)c(OC/C=C(/C)CC/C=C(/C)CCC=C(C)C)c(Br)c1 | Active | Non-toxic | Active | – | – | – |
| 74.8 | > 100 | CC(=O)Oc1c(Br)cc(CC(N)=O)cc1Br | – | – | Active | – | – | – |
